This sample holds only a part of the variants without activity.

We go through 167 variants from the RNAGym collection of RNA variant scans (doi:10.1126/science.aae0568).

The labels stand for the following.
B1: tRNA (parent)
chain: GUUCCGUUGGCGUAAUGGUAACGCGUCUCCCUCCUAAGGAGAAGACUGCGGGUUCGAGUCCCGUACGGAACG

Variants of B1 are the subject of the data set. Kind of data set: yeast fitness relative to wild type (ratio to wild type); higher = fitter; tRNA-Arg(CCU), competitive growth, 37 C, YPD. The method, boiled down:
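Gene amplicons from the start population and from each of six end populations were read by 100-nucleotide paired-end sequencing. Those end populations came from pooled Saccharomyces cerevisiae strains carrying tRNA-Arg(CCU) gene variants at the native locus, competed in YPD at 37°C for 24 hours. Fitness relative to wild type was worked out from changes in genotype frequencies. Genotypes needed ≥ 100 starting reads, and estimates < 0.5 were set to 0.5.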
Turning to C5U A37C C46U U53C A69C, the yeast fitness is at most 0.5.

As to C5U A37U A69U, the yeast fitness came to 0.634. For C5U A21U C30G A42G U59C C66G G68A the value was at most 0.5; for C5U A37C U54A, at most 0.5; for C5U C11G U19G C24G C30U, 0.547. The figure for C5U A21G C27U A69U is at most 0.5. The figure for C5U C11A A21C C27G G68C is at most 0.5; for C5U C11A U13C C24G C30G C60U A69U it is at most 0.5; for C5U C11U A21U it is 0.696. As for C5U A40C U47C A65U, the yeast fitness was at most 0.5.

On to C5U A37C C46G C60U, for which the yeast fitness was at most 0.5. The figure for C5U A43U G56C G68U is 0.635; for C5U C11U G17A C31G G68A it is at most 0.5; for C5U A21U A57U A65U it is at most 0.5.

For C5U A65U G68C, the yeast fitness worked out at 0.541. The figure for C5U A21U U64A is at most 0.5; for C5U A45U G56A it is 0.715.

With C5U C11G C24U A42C, the yeast fitness was found to be 0.552. For C5U A21U C30G C33U C66A the value was at most 0.5. For C5U A42G A45G C55G the value was at most 0.5; for C5U A69U, 0.972; for C5U A37U A42U U59A, 0.537.

Regarding C5U C11A A40G C55A C66A, the yeast fitness is at most 0.5. For C5U C11U C61G G63C the value was 0.546. The figure for C5U A21U C30G C60G A70C is at most 0.5; for C5U A37C G39C it is at most 0.5; for C5U A43U C49U C61A C66U it is at most 0.5. For C5U A21G U28C A36G A69G the value was 0.599.

For the variant C5U A21G C24G U28G, the yeast fitness was at most 0.5. For C5U A57C C62U the value was 0.54; for C5U C11G C33A G67A, at most 0.5. The figure for C5U A37U A65G is 0.57; for C5U A42G U47A it is 0.619; for C5U C11A C24G C27G A36U G38C it is at most 0.5. For C5U C11U C33G A43C the value was at most 0.5; for C5U A21U A57U C60A G68C, 0.566; for C5U A37G A43C C62U, 0.541.

Take C5U C11U A15G G48C G63U A70U: the yeast fitness was at most 0.5. C5U C11U A15C U28A C62U C66A: the yeast fitness was at most 0.5. The figure for C5U A36G G51C is at most 0.5; for C5U A40G it is 1.01.

For C5U A40U, the yeast fitness stood at 0.833. The figure for C5U C11U U53G G56A C61U is at most 0.5; for C5U A37C U47C C61U it is at most 0.5. For C5U C11U A45U A70C, the yeast fitness came out at 0.725. The figure for C5U A37G A43C C46U C62U is at most 0.5.

As for C5U A21G C24A A42C G63A, the yeast fitness is at most 0.5. For the variant C5U C11U A15G G48C, the yeast fitness was determined as 0.553. The figure for C5U A36C U54A is at most 0.5. For C5U A40U A45G C46U the value was 0.986; for C5U A21U C29G G58C, at most 0.5. On to C5U C11A A21G A40U G68C, for which the yeast fitness was at most 0.5. The figure for C5U A65C G67C is 0.566; for C5U C11G it is 0.597; for C5U A43U C49U C66U it is at most 0.5. For C5U C11U A15G C34U G44C U47G the value was at most 0.5; for C5U C11U G38A G58C C61U C66U, 0.573. The figure for C5U C11G U13G G23C C34U U59C C66U is at most 0.5. As for C5U A36U A65U, the yeast fitness was 0.712. Take C5U A37G A45C C61G A70U: the yeast fitness is at most 0.5. The figure for C5U C11U C46U A65U A69U is 0.563. For C5U C11G U19G C24G C30U C61U the value was at most 0.5; for C5U C11U A14C C61A, at most 0.5; for C5U C11U G25A A37G C46G G51C A57C C61U, at most 0.5. On to C5U A21G U26A, for which the yeast fitness was determined as 0.738.

As to C5U A21U C30G, the yeast fitness was determined as 0.632. The figure for C5U A21G G25A A42U G58A is 0.744; for C5U C11U G25C it is 0.694. For C5U C11U A36U C60A, the yeast fitness is at most 0.5. Turning to C5U C11A U26A C29U C30A C31U, the yeast fitness is at most 0.5.

In the case of C5U C11A A14G, the yeast fitness is at most 0.5. For C5U A36C A43G U54A C55G A69U the value was at most 0.5; for C5U C11G U32A U35G C55A C61G, at most 0.5. For C5U C11U A40U G48A C49U the value was 0.709; for C5U A65U A69U, 0.623. The figure for C5U A43G C62A is 0.588; for C5U C11U C46U it is 0.752; for C5U C11U C46G it is 0.7. Consider C5U A45C C55U G68C, for which the yeast fitness is 0.57. For C5U A57G C66U the value was 0.655; for C5U A36U G67A, at most 0.5; for C5U A36G G52C, at most 0.5.

Take C5U A42C: the yeast fitness is 1.01. The figure for C5U A42G is 0.728; for C5U A40G G50C A57C G58C it is at most 0.5. For C5U C11U A14G A15G G48C the value was at most 0.5.

For the variant C5U C11U U32C C49U, the yeast fitness came out at 0.537. The figure for C5U A21U C30G C66U is at most 0.5. The figure for C5U A43U is 0.918.

For the variant C5U A43G, the yeast fitness is 0.966. The figure for C5U A43G A45G is 0.669; for C5U A45C it is 1.06; for C5U A40C A42G G68A it is at most 0.5.

C5U C11U C24G C61U C62G A65C: the yeast fitness is at most 0.5. The figure for C5U A57C G58C U59G C66U is at most 0.5; for C5U A42C C66U it is 0.793. The figure for C5U A36G A65G A70C is at most 0.5; for C5U A42U A69U it is 0.728. The figure for C5U A43U C49U C61G is 0.532. For the variant C5U A43U C49U C61U, the yeast fitness was at most 0.5.

Consider C5U C11A C24G C27G A36U G38C G67C, for which the yeast fitness was at most 0.5. On to C5U A42G G51C, for which the yeast fitness came to 0.549. For C5U A45G C49G U59C C60U A69C the value was at most 0.5; for C5U C11G C31U G41C U54G, 0.746; for C5U A37C, 0.764. Take C5U A37U: the yeast fitness stood at 0.732.

Turning to C5U A40U A57U, the yeast fitness is at most 0.5. The figure for C5U A36G A45U is 1.01; for C5U A37U C49A G56C it is at most 0.5; for C5U A40C C46A U54A it is 0.55. For C5U A40U A42G the value was at most 0.5; for C5U A21U C33U C62U A70C, at most 0.5; for C5U A21U U32A A40U C60G, 0.694. As for C5U C11U A36U C66U, the yeast fitness is at most 0.5.

On to C5U A70C, for which the yeast fitness was found to be 1.06. On to C5U A65G, for which the yeast fitness came out at 0.94. On to C5U C11G C29G, for which the yeast fitness amounted to 0.733. The figure for C5U A37U G56C is 0.686; for C5U A36G it is 1; for C5U A36C it is 0.69. For C5U A36U the value was 0.632; for C5U C11G C24U A42C G67A, at most 0.5; for C5U A36G C49U A69C, at most 0.5. For C5U A21U C30G C62U the value was 0.57. In the case of C5U A45U G68C, the yeast fitness amounted to 0.531. C5U A40C G48A: the yeast fitness was 0.592. For C5U C11A A14G A42G C55U A65U the value was at most 0.5; for C5U A40U G44A C61A, at most 0.5.

Regarding C5U A45C U53G, the yeast fitness came to 0.574. For C5U A21U C30G A70U, the yeast fitness amounted to 0.651. The figure for C5U A21G G67A is 0.629. For C5U A37U A57U A69C the value was at most 0.5; for C5U A45G G63A, 0.708; for C5U A40G A43G C55U, at most 0.5. The figure for C5U A21G C33G G38A C60A is at most 0.5. With C5U C11U A14C, the yeast fitness was found to be 0.731. For the variant C5U C11G C24U A42C A65C, the yeast fitness was 0.605. C5U C11U C30G C61A: the yeast fitness is at most 0.5.

With C5U C11U C46U G51A C66U, the yeast fitness is at most 0.5. Turning to C5U C22A, the yeast fitness came to 0.84. The figure for C5U A42G C49U A65C is at most 0.5. The figure for C5U A40U G56A G67C is at most 0.5; for C5U A37G A43C U59C C62U it is at most 0.5. In the case of C5U C11U U28C C34G A40G A43G C46G G52A C55U C66U, the yeast fitness is at most 0.5. Consider C5U A43C A69C, for which the yeast fitness came out at 0.802.

As to C5U C11A U28G G44C, the yeast fitness was at most 0.5. For C5U A45C G58C the value was 0.977; for C5U A43U G48A C61G A70C, at most 0.5; for C5U A37C A70C, 0.631. In the case of C5U A21U C33U G50A U59C, the yeast fitness was at most 0.5. The figure for C5U A36U A45U is at most 0.5; for C5U A37C A40C G51A C55A G58A it is 0.529; for C5U A42U A43G it is 0.63. For C5U C11U A21C C24U U26C U28A C31G C49G the value was at most 0.5; for C5U C11U A21G C24G A42U A43C U53G A57C, at most 0.5; for C5U A40C C46A, 0.794. The figure for C5U C11A U54C G63A is at most 0.5; for C5U C11A A69U it is at most 0.5; for C5U C11G C33A it is 0.557. C5U C11A G44C: the yeast fitness is at most 0.5. The figure for C5U A37G U47G A69G is at most 0.5; for C5U A45C C62A it is 0.701. For C5U A45C C62U the value was 0.768. The figure for C5U C22A A42C C55G A57C C62U is at most 0.5. For the variant C5U C11G C24G, the yeast fitness is at most 0.5. As for C5U A57G, the yeast fitness was found to be 0.807.

Consider C5U A57C, for which the yeast fitness was 0.659.
